Broadly, the inhibition is the percentage by which the read-out fell short of the control. Broadly, the IC50 is the point on the concentration scale where inhibition reaches its midpoint.

Experimental findings from ChEMBL document CHEMBL1142412, “Bis-(-)-nor-meptazinols as novel nanomolar cholinesterase inhibitors with high inhibitory potency on amyloid-beta aggregation” (J Med Chem, 2008) are described below.

Each structure is given as a SMILES string.

Test [1] is filed under the species Mus musculus. Kind of test: Selectivity for mouse brain AChE over mouse serum BChE. The test is classed as tissue-based.
For test [2], the target named is T1, Acetylcholinesterase (Homo sapiens, UniProt P22303). The experiment in a line: Inhibition of human recombinant AChE-induced amyloid beta aggregation at 200 uM by thioflavin T fluorescence method. A digest of the protocol:
(§1)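 Aβ(1–40), stock from HFIP, dissolved in DMSO, final 230 µM, incubated 48 h at room temperature in 0.215 M sodium phosphate pH 8.0 with human recombinant AChE (final 2.3 µM, Aβ:AChE 100:1) ± inhibitor. […] Run in duplicate.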

Test [3] addresses T1, Acetylcholinesterase. Kind of test: Inhibition of human recombinant AChE-induced amyloid beta aggregation at 100 uM by thioflavin T fluorescence method. A digest of the protocol: as §1
Test [4] concerns the target T1, Acetylcholinesterase. The experiment in a line: Inhibition of human recombinant AChE-induced amyloid beta aggregation by thioflavin T fluorescence method. In a few lines:
as §1

Test [5] concerns the target T2, Acetylcholinesterase (Mus musculus, UniProt P21836).
T2 sequence (P21836 whole entry): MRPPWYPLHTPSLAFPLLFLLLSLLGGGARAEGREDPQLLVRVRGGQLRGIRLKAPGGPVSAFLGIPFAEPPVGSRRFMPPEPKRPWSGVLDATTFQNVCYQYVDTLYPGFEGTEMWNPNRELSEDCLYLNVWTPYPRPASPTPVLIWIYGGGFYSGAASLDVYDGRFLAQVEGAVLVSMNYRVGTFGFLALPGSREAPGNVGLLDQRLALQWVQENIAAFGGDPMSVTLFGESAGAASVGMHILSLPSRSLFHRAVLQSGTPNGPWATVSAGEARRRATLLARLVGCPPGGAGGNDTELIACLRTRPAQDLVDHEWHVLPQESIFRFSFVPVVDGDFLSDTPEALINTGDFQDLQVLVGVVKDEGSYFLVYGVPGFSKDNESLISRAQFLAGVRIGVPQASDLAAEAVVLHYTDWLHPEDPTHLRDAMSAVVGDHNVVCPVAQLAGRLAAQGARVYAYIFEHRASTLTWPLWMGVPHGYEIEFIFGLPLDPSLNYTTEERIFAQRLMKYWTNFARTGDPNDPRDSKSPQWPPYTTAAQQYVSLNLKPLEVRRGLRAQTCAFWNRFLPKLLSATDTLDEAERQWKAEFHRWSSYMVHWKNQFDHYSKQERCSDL
Kind of test: Inhibition of mouse brain AChE.

Test [6] has as its target Cholinesterase (Mus musculus, UniProt Q03311). Kind of test: Inhibition of mouse serum BChE. A digest of the protocol: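 Modified Ellman assay with mouse serum as the enzyme source. Inhibitor at several concentrations, preincubated 20 min at 37 °C with DTNB. Substrate butyrylthiocholine iodide 0.05 mM. ΔA412 read at 25 °C. IC50 by nonlinear regression of log concentration–response. Mean ± SEM of at least three independent measures.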

T1 sequence (P22303 whole entry): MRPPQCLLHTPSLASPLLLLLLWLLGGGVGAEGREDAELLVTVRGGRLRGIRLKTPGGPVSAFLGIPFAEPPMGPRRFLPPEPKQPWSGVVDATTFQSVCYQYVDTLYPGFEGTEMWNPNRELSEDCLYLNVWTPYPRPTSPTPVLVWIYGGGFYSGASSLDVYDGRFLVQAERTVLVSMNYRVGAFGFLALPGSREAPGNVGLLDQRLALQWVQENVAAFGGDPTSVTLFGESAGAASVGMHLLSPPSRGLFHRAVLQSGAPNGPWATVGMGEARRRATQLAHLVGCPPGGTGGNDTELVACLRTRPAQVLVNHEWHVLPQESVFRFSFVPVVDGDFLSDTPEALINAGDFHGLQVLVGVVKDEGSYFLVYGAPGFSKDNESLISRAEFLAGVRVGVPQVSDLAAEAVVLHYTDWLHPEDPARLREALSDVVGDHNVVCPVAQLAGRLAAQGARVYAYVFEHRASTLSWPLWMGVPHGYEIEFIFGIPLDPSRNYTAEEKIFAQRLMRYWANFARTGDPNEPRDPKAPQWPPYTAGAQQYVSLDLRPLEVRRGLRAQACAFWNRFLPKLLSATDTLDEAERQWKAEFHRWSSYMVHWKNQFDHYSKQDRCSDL
Cholinesterase, sequence (Q03311 whole entry): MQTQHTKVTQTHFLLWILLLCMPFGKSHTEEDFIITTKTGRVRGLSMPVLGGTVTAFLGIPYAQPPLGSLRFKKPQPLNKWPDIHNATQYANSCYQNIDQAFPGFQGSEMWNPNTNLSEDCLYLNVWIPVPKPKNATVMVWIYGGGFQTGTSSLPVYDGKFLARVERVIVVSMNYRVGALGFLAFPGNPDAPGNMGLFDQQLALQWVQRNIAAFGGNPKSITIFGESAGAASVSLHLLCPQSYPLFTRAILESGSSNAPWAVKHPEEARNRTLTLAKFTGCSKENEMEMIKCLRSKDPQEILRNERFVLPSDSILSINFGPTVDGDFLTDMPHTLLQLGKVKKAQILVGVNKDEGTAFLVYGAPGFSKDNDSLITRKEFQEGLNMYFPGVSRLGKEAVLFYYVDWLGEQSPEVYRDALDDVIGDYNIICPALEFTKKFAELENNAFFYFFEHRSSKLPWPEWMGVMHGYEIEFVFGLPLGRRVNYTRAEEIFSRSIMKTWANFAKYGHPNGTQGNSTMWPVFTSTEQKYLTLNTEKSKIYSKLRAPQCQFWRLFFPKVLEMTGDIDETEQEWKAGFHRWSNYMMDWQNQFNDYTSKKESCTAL

With `CC[C@@]1(c2cccc(O)c2)CCCCN(CCCCN2CCCC[C@@](CC)(c3cccc(O)c3)C2)C1`, in test [1], the Ratio IC50 is 0.0049.

Consider `CC[C@@]1(c2cccc(O)c2)CCCCN(CCCCCCCCN2CCCC[C@@](CC)(c3cccc(O)c3)C2)C1`, for which, in test [1], the Ratio IC50 was determined as 0.8. The inhibition in test [2] came to 15.2%; in test [3], 0%.

For the molecule `CC[N+](C)(CC)CCC[n+]1c(-c2ccccc2)c2cc(N)ccc2c2ccc(N)cc21`, the inhibition in test [2] was found to be 98.6%; in test [3], 85.6%.

Take `CC[C@@]1(c2cccc(O)c2)CCCCN(CCCN2CCCC[C@@](CC)(c3cccc(O)c3)C2)C1`: the Ratio IC50 in test [1] stood at 0.0031.

With `CC[C@@]1(c2cccc(O)c2)CCCCN(CCCCCCCCCN2CCCC[C@@](CC)(c3cccc(O)c3)C2)C1`, in test [1], the Ratio IC50 was found to be 2.6. Besides, in test [4], the IC50 is 16.6 µM. Moreover, the inhibition in test [2] amounted to 99.2%; in test [3], 90.8%.

For `CC[C@@]1(c2cccc(O)c2)CCCCN(CCCCCCCCCCCN2CCCC[C@@](CC)(c3cccc(O)c3)C2)C1`, the Ratio IC50 in test [1] was determined as 3.1.

Take `CC[C@@]1(c2cccc(O)c2)CCCCN(CCCCCCCN2CCCC[C@@](CC)(c3cccc(O)c3)C2)C1`: in test [1], the Ratio IC50 amounted to 0.38.

Turning to `CC[C@@]1(c2cccc(O)c2)CCCCN(CCCCCCN2CCCC[C@@](CC)(c3cccc(O)c3)C2)C1`, the Ratio IC50 in test [1] was determined as 0.098.

As for `CC[C@@]1(c2cccc(O)c2)CCCCN(CCN2CCCC[C@@](CC)(c3cccc(O)c3)C2)C1`, the Ratio IC50 in test [1] was determined as 0.0029.

On to `CC[C@@]1(c2cccc(O)c2)CCCCN(CCCCCCCCCCCCN2CCCC[C@@](CC)(c3cccc(O)c3)C2)C1`, for which the Ratio IC50 in test [1] is 2.4.

With `CC[C@@]1(c2cccc(O)c2)CCCCN(CCCCCCCCCCN2CCCC[C@@](CC)(c3cccc(O)c3)C2)C1`, the Ratio IC50 in test [1] worked out at 1.8. In addition, the half-inhibitory concentration (IC50) in test [4] worked out at 5.8 µM. In addition, the inhibition amounted to 98.4% in test [2] and 95.8% in test [3].

With `CCC1(c2cccc(O)c2)CCCCN(C)C1` (single isomer, unassigned; (-)) [MEPTAZINOL], the results for the concentration for half-maximal inhibition (IC50) in test [5] and in test [6] were 41 µM and 15 µM, respectively. The Ratio IC50 in test [1] is 0.37. The inhibition in test [2] is 0%.

In the case of `CCC1(c2cccc(O)c2)CCCCN(CCCCCN2CCCC[C@@](CC)(c3cccc(O)c3)C2)C1` (single isomer, unassigned; (-)), the IC50 in test [5] turned out to be 1 µM; in test [6], 0.192 µM. The Ratio IC50 in test [1] is 0.048.
